Assay results as given in ChEMBL document CHEMBL4680075, “Small-Molecule CD4-Mimics: Structure-Based Optimization of HIV-1 Entry Inhibition” (ACS Med Chem Lett, 2016).

Columns and labels:
[1] = tested on: Human immunodeficiency virus 1; assay: Antiviral activity against HIV1 JRFL infected in dog Cf2Th/CD4-CCR5 cells assessed as inhibition of viral entry incubated for 30 mins prior to infection and measured after 48 hrs post infection by luciferase reporter gene assay; type: functional, organism-based; conditions: Human immunodeficiency virus 1, JRFL
Procedure, shortened: (§1)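 Cf2Th-CD4/CCR5 target cells infected with recombinant luciferase-expressing HIV-1 pseudoviruses bearing the indicated strain's envelope glycoproteins, with compound at increasing concentrations; infection read as target-cell luciferase activity, expressed as percent of infection without compound; IC50 derived from this.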

[2] = tested on: Human immunodeficiency virus 1; assay: Antiviral activity against HIV1 YU-2 infected in dog Cf2Th/CD4-CCR5 cells assessed as inhibition of viral entry incubated for 30 mins prior to infection and measured after 48 hrs post infection by luciferase reporter gene assay; type: functional, organism-based; conditions: Human immunodeficiency virus 1, YU-2, Cf2Th-CCR5; procedure, shortened: as §1
[3] = tested on: Human immunodeficiency virus 1; assay: Antiviral activity against HIV1 AD8 infected in dog Cf2Th/CD4-CCR5 cells assessed as inhibition of viral entry incubated for 30 mins prior to infection and measured after 48 hrs post infection by luciferase reporter gene assay; type: functional, organism-based; conditions: Human immunodeficiency virus 1, AD8, Cf2Th-CCR5; procedure, shortened: as §1
[4] = tested on: Human immunodeficiency virus 1; assay: Antiviral activity against HIV1 pseudotyped with A-MLV envelop glycoprotein infected in dog Cf2Th/CD4-CCR5 cells assessed as inhibition of viral entry incubated for 30 mins prior to infection and measured after 48 hrs post infection by luciferase reporter gene assay; type: functional, organism-based; conditions: Human immunodeficiency virus 1, Cf2Th-CCR5
Procedure, shortened: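 Control counterscreen: Cf2Th-CD4/CCR5 cells infected with luciferase-expressing HIV-1 pseudotyped with amphotropic murine leukemia virus envelope glycoproteins, compound at increasing concentrations; luciferase activity in target cells as percent of no-compound infection; IC50 from this.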

[5] = Binding affinity to HIV1 YU-2 gp120 by isothermal titration calorimetric analysis; parameters: species or system Human immunodeficiency virus 1
[6] = tested on: Human immunodeficiency virus 1; assay: Binding affinity to HIV1 YU-2 gp120 assessed as change in gibbs free energy by isothermal titration calorimetric analysis
[7] = tested on: Human immunodeficiency virus 1; assay: Binding affinity to HIV1 YU-2 gp120 assessed as change in enthalpy by isothermal titration calorimetric analysis
[8] = tested on: Human immunodeficiency virus 1; assay: Binding affinity to HIV1 YU-2 gp120 assessed as change in entropy by isothermal titration calorimetric analysis
[9] = tested on: Human immunodeficiency virus 1; assay: Antiviral activity against HIV1 Clade B infected in human TZM-bl cells assessed as inhibition of viral entry incubated for 30 mins prior to infection and measured after 48 hrs post infection by luciferase reporter gene assay; type: functional, organism-based; conditions: Human immunodeficiency virus 1, Clade B
[10] = tested on: Human immunodeficiency virus 1; assay: Antiviral activity against HIV1 Clade C infected in human TZM-bl cells assessed as inhibition of viral entry incubated for 30 mins prior to infection and measured after 48 hrs post infection by luciferase reporter gene assay; type: functional, organism-based; conditions: Human immunodeficiency virus 1, Clade C

IC50 [1] | IC50 [2] | IC50 [3] | IC50 [4] | Kd [5] | deltaG [6] | deltaH [7] | -TdeltaS [8] | IC50 [9] | IC50 [10] | Compound
19.7 µM | 1.6 µM | 1.2 µM | 83.7 µM | 0.095 µM | -9.6 kcal/mol | -14.2 kcal/mol | 4.6 kcal/mol | – | – | CN(Cc1ccc2c(c1)[C@H](NC(=O)C(=O)Nc1ccc(Cl)c(F)c1)[C@@H](CNC(=N)N)C2)C(=N)N
6.1 µM | 0.8 µM | 1.6 µM | > 100 µM | 0.095 µM | -9.6 kcal/mol | -15.4 kcal/mol | 5.8 kcal/mol | – | – | CN(Cc1ccc2c(c1)C[C@H](CNC(=N)N)[C@H]2NC(=O)C(=O)Nc1ccc(Cl)c(F)c1)C(=N)N
> 100 µM | 21 µM | – | > 100 µM | 1.2 µM | -8.1 kcal/mol | -13.2 kcal/mol | 5.1 kcal/mol | – | – | CNCc1ccc2c(c1)C[C@@H](CNC(=N)N)[C@@H]2NC(=O)C(=O)Nc1ccc(Cl)c(F)c1

More lines, now with the values behind:

Compound | IC50 [1] | IC50 [2] | IC50 [3] | IC50 [4] | Kd [5] | deltaG [6] | deltaH [7] | -TdeltaS [8] | IC50 [9] | IC50 [10]
CNCc1ccc2c(c1)[C@@H](NC(=O)C(=O)Nc1ccc(Cl)c(F)c1)[C@H](CNC(=N)N)C2 | > 100 µM | 87.8 µM | > 100 µM | > 100 µM | 3.4 µM | -7.5 kcal/mol | -11.3 kcal/mol | 3.8 kcal/mol | – | –
CNCc1ccc2c(c1)[C@H](NC(=O)C(=O)Nc1ccc(Cl)c(F)c1)[C@@H](CNC(=N)N)C2 | 37.3 µM | 2.1 µM | 6.7 µM | > 100 µM | 0.024 µM | -10.4 kcal/mol | -28.2 kcal/mol | 17.8 kcal/mol | – | –
N=C(N)NC[C@H]1Cc2ccccc2[C@@H]1NC(=O)C(=O)Nc1ccc(Cl)c(F)c1 | 66.8 µM | 3.8 µM | 8.5 µM | 94.3 µM | 0.11 µM | -9.5 kcal/mol | -17.9 kcal/mol | 8.4 kcal/mol | – | –
CNCc1ccc2c(c1)C[C@H](CNC(=N)N)[C@H]2NC(=O)C(=O)Nc1ccc(Cl)c(F)c1 | 14.5 µM | 1.3 µM | 3.1 µM | > 100 µM | 0.047 µM | -10 kcal/mol | -20.7 kcal/mol | 10.7 kcal/mol | 3.5 µM | 17 µM
